Measured values as given in ChEMBL document CHEMBL1131640, “L-carnitine esters as "soft", broad-spectrum antimicrobial amphiphiles” (J Med Chem, 1998).

Assays:
Format in all cases: functional
[1] = tested on: Proteus vulgaris; test: Minimal inhibitory concentration against Proteus vulgaris
Outline: (§1)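 Microtiter broth dilution MIC assay. Strains: S. aureus, S. faecalis, E. coli, P. vulgaris and C. albicans were wild-type clinical isolates; S. cerevisiae ATCC 7752, A. fumigatus ATCC 28212, A. niger ATCC 16404 and M. mucedo ATCC 7941.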

[2] = tested on: Staphylococcus aureus; test: Minimal inhibitory concentration against Staphylococcus aureus; outline: as §1
[3] = tested on: Enterococcus faecalis; test: Minimal inhibitory concentration against Streptococcus faecalis; outline: as §1
[4] = tested on: Escherichia coli; test: Minimal inhibitory concentration against Escherichia coli; outline: as §1
[5] = tested on: Aspergillus niger; test: Minimal inhibitory concentration against Aspergillus niger; outline: as §1
[6] = tested on: Aspergillus fumigatus; test: Minimal inhibitory concentration against Aspergillus fumigatus; outline: as §1
[7] = tested on: Candida albicans; test: Minimal inhibitory concentration against Candida albicans; outline: as §1
[8] = tested on: Saccharomyces cerevisiae; test: Minimal inhibitory concentration against Saccharomyces cerevisiae; outline: as §1
[9] = tested on: Mucor mucedo; test: Minimal inhibitory concentration against Mucor mucedo; outline: as §1

| MIC [1] | MIC [2] | MIC [3] | MIC [4] | MIC [5] | MIC [6] | MIC [7] | MIC [8] | MIC [9] | Structure (SMILES) |
| --- | --- | --- | --- | --- | --- | --- | --- | --- | --- |
| 100 µg/mL | 3.12 µg/mL | 1.56 µg/mL | 100 µg/mL | – | – | – | – | – | CCCCCCCCCCCCCOC(=O)C[C@H](C[N+](C)(C)C)OC(=O)CC(C)C.[Cl-] |
| 50 µg/mL | 6.25 µg/mL | 3.12 µg/mL | 25 µg/mL | 25 µg/mL | 25 µg/mL | 3.12 µg/mL | 12.5 µg/mL | 50 µg/mL | CCCCCCCCCCC(=O)O[C@H](CC(=O)OCCOc1ccccc1)C[N+](C)(C)C.[Cl-] |
| 100 µg/mL | 6.25 µg/mL | 3.12 µg/mL | 50 µg/mL | 12.5 µg/mL | 12.5 µg/mL | 3.12 µg/mL | 3.12 µg/mL | 25 µg/mL | CCCCCCCCCCCOC(=O)C[C@H](C[N+](C)(C)C)OC(=O)CCCBr.[Cl-] |
| 100 µg/mL | 3.12 µg/mL | 3.12 µg/mL | 50 µg/mL | 6.25 µg/mL | 6.25 µg/mL | 3.12 µg/mL | > 100 µg/mL | 25 µg/mL | CCCCCCCOC(=O)C[C@H](C[N+](C)(C)C)OC(=O)CCCCCCCCCBr.[Cl-] |
| > 100 µg/mL | 12.5 µg/mL | 3.12 µg/mL | 100 µg/mL | 50 µg/mL | > 100 µg/mL | 25 µg/mL | 12.5 µg/mL | 100 µg/mL | CCCCCC(CCCCC)OC(=O)C[C@H](C[N+](C)(C)C)OC(=O)CC(C)C.[Cl-] |
| 50 µg/mL | 12.5 µg/mL | 3.12 µg/mL | 25 µg/mL | 6.25 µg/mL | 12.5 µg/mL | 6.25 µg/mL | 6.25 µg/mL | 12.5 µg/mL | C=CCCCCCCCCCOC(=O)C[C@H](C[N+](C)(C)C)OC(=O)CC(C)C.[Cl-] |
| 100 µg/mL | 6.25 µg/mL | 3.12 µg/mL | 50 µg/mL | 12.5 µg/mL | 12.5 µg/mL | 3.12 µg/mL | 3.12 µg/mL | 25 µg/mL | CCCCCCCCCCCC(=O)O[C@H](CC(=O)OCCOc1ccccc1)C[N+](C)(C)C.[Cl-] |
| > 100 µg/mL | > 100 µg/mL | 3.12 µg/mL | > 100 µg/mL | – | – | – | > 100 µg/mL | – | CCCCCCCCCCCOC(=O)C[C@H](C[N+](C)(C)C)OC(=O)CCCCCCCCCC.[Cl-] |
| > 100 µg/mL | 50 µg/mL | 25 µg/mL | > 100 µg/mL | 100 µg/mL | > 100 µg/mL | 25 µg/mL | 25 µg/mL | 50 µg/mL | CCCCCCCCCCCCCOC(=O)C[C@H](C[N+](C)(C)C)OC(=O)CCCCCCCCCC.[Cl-] |
| > 100 µg/mL | 12.5 µg/mL | 25 µg/mL | > 100 µg/mL | > 100 µg/mL | > 100 µg/mL | > 100 µg/mL | > 100 µg/mL | > 100 µg/mL | CCCCCCCCCCCOC(=O)C[C@@H](O)C[N+](C)(C)C.[Cl-] |
| > 100 µg/mL | 50 µg/mL | 50 µg/mL | > 100 µg/mL | > 100 µg/mL | > 100 µg/mL | > 100 µg/mL | > 100 µg/mL | > 100 µg/mL | CCCCCCCCOC(=O)C[C@H](C[N+](C)(C)C)OC(=O)CC(C)C.[Cl-] |
| > 100 µg/mL | > 100 µg/mL | > 100 µg/mL | > 100 µg/mL | > 100 µg/mL | > 100 µg/mL | > 100 µg/mL | > 100 µg/mL | > 100 µg/mL | CCCCCCCOC(=O)C[C@H](C[N+](C)(C)C)OC(=O)CCOc1ccccc1.[Cl-] |
| > 100 µg/mL | > 100 µg/mL | 25 µg/mL | > 100 µg/mL | > 100 µg/mL | > 100 µg/mL | > 100 µg/mL | > 100 µg/mL | > 100 µg/mL | CCCCCCCCCCCCCCCCCC(=O)O[C@H](CC(=O)O)C[N+](C)(C)C.[Cl-] |
| 100 µg/mL | 12.5 µg/mL | 6.25 µg/mL | 100 µg/mL | 50 µg/mL | 25 µg/mL | 6.25 µg/mL | > 100 µg/mL | 50 µg/mL | CC(C)CC(=O)O[C@H](CC(=O)OCCCCCCCCCCCBr)C[N+](C)(C)C.[Cl-] |
| > 100 µg/mL | 12.5 µg/mL | – | > 100 µg/mL | 12.5 µg/mL | 25 µg/mL | 12.5 µg/mL | 12.5 µg/mL | 50 µg/mL | CCCCCCCCCCC(=O)O[C@H](CC(=O)OCCCCCCC(F)(F)C(F)(F)C(F)(F)C(F)(F)F)C[N+](C)(C)C.[Cl-] |
| > 100 µg/mL | 6.25 µg/mL | 6.25 µg/mL | > 100 µg/mL | – | – | – | – | – | CCCCCCCCCCCCCOC(=O)C[C@H](C[N+](C)(C)C)OC(=O)C(C)CCCC.[Cl-] (some centres undefined) |
| > 100 µg/mL | 6.25 µg/mL | 3.12 µg/mL | > 100 µg/mL | – | – | – | – | – | CCCCCCCCCCCCCOC(=O)C[C@H](C[N+](C)(C)C)OC(=O)CCCCCC.[Cl-] |

| MIC [1] | MIC [2] | MIC [3] | MIC [4] | MIC [5] | MIC [6] | MIC [7] | MIC [8] | MIC [9] | Structure (SMILES) |
| --- | --- | --- | --- | --- | --- | --- | --- | --- | --- |
| > 100 µg/mL | 3.12 µg/mL | 1.56 µg/mL | > 100 µg/mL | 6.25 µg/mL | 3.12 µg/mL | 3.12 µg/mL | 3.12 µg/mL | 12.5 µg/mL | CCCCCCCCCCCCOC(=O)C[C@H](C[N+](C)(C)C)OC(=O)CCCCCC.[Cl-] |
| 100 µg/mL | 6.25 µg/mL | 3.12 µg/mL | 25 µg/mL | – | – | – | – | – | CCCCCCCCCCCCOC(=O)C[C@H](C[N+](C)(C)C)OC(=O)C(C)C.[Cl-] |
| > 100 µg/mL | 6.25 µg/mL | 3.12 µg/mL | > 100 µg/mL | – | – | – | 3.12 µg/mL | – | CCCCCCCCCCCCCCCCOC(=O)C[C@H](C[N+](C)(C)C)OC(=O)CC(C)C.[Cl-] |
| 50 µg/mL | 6.25 µg/mL | 3.12 µg/mL | 25 µg/mL | – | – | – | – | – | CCCCCCCCCCCOC(=O)C[C@H](C[N+](C)(C)C)OC(=O)CC(C)C.[Cl-] |
| 100 µg/mL | 3.12 µg/mL | 1.56 µg/mL | 25 µg/mL | 3.12 µg/mL | 3.12 µg/mL | 3.12 µg/mL | 3.12 µg/mL | 6.25 µg/mL | CCCCCCCCCCCOC(=O)C[C@H](C[N+](C)(C)C)OC(=O)CCCCCC.[Cl-] |
| > 100 µg/mL | 3.12 µg/mL | 1.56 µg/mL | 25 µg/mL | – | – | – | – | – | CCCCCCCCCCCOC(=O)C[C@H](C[N+](C)(C)C)OC(=O)CCC(C)C.[Cl-] |
| 50 µg/mL | 3.12 µg/mL | 3.12 µg/mL | 25 µg/mL | 25 µg/mL | 25 µg/mL | 3.12 µg/mL | 3.12 µg/mL | 50 µg/mL | CCCCCCCCCCOC(=O)C[C@H](C[N+](C)(C)C)OC(=O)CCCCCC.[Cl-] |
| > 100 µg/mL | 12.5 µg/mL | 6.25 µg/mL | > 100 µg/mL | 25 µg/mL | 100 µg/mL | 12.5 µg/mL | 12.5 µg/mL | 50 µg/mL | CCCCCCCCCCCCCOC(=O)C[C@H](C[N+](C)(C)C)OC(=O)CCCCCCCC.[Cl-] |
| > 100 µg/mL | 3.12 µg/mL | 3.12 µg/mL | 25 µg/mL | – | – | – | > 100 µg/mL | – | CCCCCCCCCCCOC(=O)C[C@H](C[N+](C)(C)C)OC(=O)CCCCCCC.[Cl-] |
| > 100 µg/mL | 6.25 µg/mL | 3.12 µg/mL | > 100 µg/mL | 3.12 µg/mL | 6.25 µg/mL | 6.25 µg/mL | > 100 µg/mL | 6.25 µg/mL | CCCCCCCCCCCCCCCCOC(=O)C[C@@H](O)C[N+](C)(C)C.[Cl-] |
| 50 µg/mL | 3.12 µg/mL | 3.12 µg/mL | 25 µg/mL | 6.25 µg/mL | 12.5 µg/mL | 3.12 µg/mL | 3.12 µg/mL | 25 µg/mL | CCCCCCCCOC(=O)C[C@H](C[N+](C)(C)C)OC(=O)CCCCCCCC.[Cl-] |
| 100 µg/mL | 12.5 µg/mL | 6.25 µg/mL | > 100 µg/mL | 50 µg/mL | 100 µg/mL | 12.5 µg/mL | 25 µg/mL | 50 µg/mL | CC(C)CC(=O)O[C@H](CC(=O)OCCCCCCC(F)(F)C(F)(F)C(F)(F)C(F)(F)F)C[N+](C)(C)C.[Cl-] |
| > 100 µg/mL | 12.5 µg/mL | 6.25 µg/mL | 50 µg/mL | 25 µg/mL | 50 µg/mL | 3.12 µg/mL | 3.12 µg/mL | 100 µg/mL | CCCCCCCCCCOC(=O)C[C@H](C[N+](C)(C)C)OC(=O)CC(C)C.[Cl-] |
| > 100 µg/mL | 3.12 µg/mL | 3.12 µg/mL | 100 µg/mL | – | – | – | 1.56 µg/mL | – | CCCCCCCCCCCCOC(=O)C[C@H](C[N+](C)(C)C)OC(=O)CC(C)C.[Cl-] |
| > 100 µg/mL | > 100 µg/mL | > 100 µg/mL | > 100 µg/mL | > 100 µg/mL | > 100 µg/mL | > 100 µg/mL | > 100 µg/mL | > 100 µg/mL | CCCCCCCCCCCC(=O)O[C@H](CC(=O)OCCC(F)(F)C(F)(F)C(F)(F)C(F)(F)C(F)(F)C(F)(F)F)C[N+](C)(C)C.[Cl-] |
| > 100 µg/mL | 6.25 µg/mL | 6.25 µg/mL | > 100 µg/mL | – | – | – | – | – | CCCCCCCCCCCCCOC(=O)C[C@H](C[N+](C)(C)C)OC(=O)CCCCCCC.[Cl-] |
| > 100 µg/mL | > 100 µg/mL | > 100 µg/mL | > 100 µg/mL | > 100 µg/mL | > 100 µg/mL | > 100 µg/mL | > 100 µg/mL | > 100 µg/mL | CCCCCCCCCCC(=O)O[C@H](CC(=O)OCCC(F)(F)C(F)(F)C(F)(F)C(F)(F)C(F)(F)C(F)(F)C(F)(F)C(F)(F)F)C[N+](C)(C)C.[Cl-] |
